Bioassay records from PubChem BioAssay.
A selection: hits, their analogues and other compounds. The true share with any hit is near 4%.
TAAR1 antagonist = human TAAR1 antagonism | CHO RD-HGA16 TAAR1, Fluo-8 calcium fluorescence, antagonist | Q96RJ0 | AID 624466 | inhibition, % at 3 µM | 1.5% of 360,000 active;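 active = inhibition above a per-plate cutoff, the mean inhibition of test compounds on that plate plus 3 SD, cut at about 49% in these data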;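 also: 0% = DMSO plus EC80 beta-PEA response and 100% = DMSO alone without agonist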
Target sequence (Q96RJ0 whole entry, looked up): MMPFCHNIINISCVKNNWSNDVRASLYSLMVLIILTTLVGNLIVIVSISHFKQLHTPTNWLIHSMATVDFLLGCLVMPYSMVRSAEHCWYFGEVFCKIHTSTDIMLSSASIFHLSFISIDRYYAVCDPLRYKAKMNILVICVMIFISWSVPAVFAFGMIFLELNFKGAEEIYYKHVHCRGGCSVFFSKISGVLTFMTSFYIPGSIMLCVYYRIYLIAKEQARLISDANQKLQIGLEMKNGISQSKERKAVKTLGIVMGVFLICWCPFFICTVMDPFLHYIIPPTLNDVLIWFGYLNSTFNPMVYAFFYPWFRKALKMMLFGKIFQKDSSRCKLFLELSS
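Test system: RD-HGA16 CHO cells with stable hTAAR1 and Gα16 / Probe or stimulus: EC80 β-phenethylamine stimulus / Times: seeding 17-24 h prior, 75-min 37 °C, 30-min RT dye loading / Detection: Fluo-8 calcium-sensitive fluorescence / Read-out basis: % inhibition scaled between DMSO and EC80 PEA controls / Repeats: singlicate, one well per test compound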
CHO parental Ca = counter-screen for OX1R antagonists: effect in parental CHO cells. parental CHO-K1, ATP-induced calcium, Fluo-8 fluorescence. inhibition, % at 5.6 µM. 0.63% of 330,000 active. AID 463079;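 active = inhibition above that plate's mean sample inhibition plus 3 SD, cut at about 26% in these data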;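 also: 0% = ATP-challenged DMSO wells and 100% = DMSO wells without ATP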
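Test system: untransfected parental CHO cell line. Compound: one dose, 5.6 µM nominal. Detection: intracellular calcium via Fluo-8 no-wash fluorescent dye. Measure: % inhibition. Benchmarks: ATP-challenged DMSO wells low, unchallenged DMSO wells high.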
OX1R antag-1 = blocks the human orexin 1 receptor | OX1R-expressing cells, FRET antagonist read-out | AID 485270 | 1.8% of 330,000 active | inhibition, % at 6.6 µM; in the data active = inhibition mostly above about 38%, no sharp cut-off; inactive = mostly below about 40%;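 also: 0% = agonist challenge alone and 100% = reference antagonist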
TAAR1 agonist = human TAAR1 agonism; Q96RJ0; CHO RD-HGA16 TAAR1, Fluo-8 calcium fluorescence; vehicle wells 0%, saturating PEA agonist 100%; activation, % at 3 µM; 0.99% of 360,000 active; AID 624467;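 active = activation above the mean activation of all test compounds in the run plus 3 SD, cut at about 38% in these data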
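Signal – calcium-sensitive Fluo-8 signal, excitation 470-495, emission 515-575 nm · System – RD-HGA16 (CHO) cells co-expressing Gα16 and hTAAR1 · Incubation – 17-24 h seeding, 75 min 37 °C dye, 30 min RT · Compound dosing – 3 µM single concentration · Repeats – no replicates (n 1)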
OX1R antag-2 = blocks the human orexin 1 receptor. inhibition, % at 5 µM. AID 434989. CHO/OX1R cells, Fluo-8 calcium fluorescence, orexin A. 0.43% of 330,000 active;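 active = inhibition above its plate's threshold, mean inhibition of all tested compounds on the plate plus 3 SD, cut at about 37% in these data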;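 also: 0% = orexin A challenge wells and 100% = SB-334867-A antagonist wells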
NTR1 ag = activates human neurotensin receptor 1 | NTR1-U2OS beta-arrestin-GFP spot imaging, agonist mode | 0.17% of 330,000 active | activation, % at 20 µM | AID 493036 | P30989;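 active = activation at or above 40% of the spot to cytoplasm intensity ratio, with at least 20 cells analyzed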;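 also: 0% = DMSO without peptide and 100% = 100 nM NTR1 peptide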
An asterisk follows results filed as active; nt = no result shown.

SMILES	TAAR1 antagonist	CHO parental Ca	OX1R antag-1	TAAR1 agonist	OX1R antag-2	NTR1 ag
CCOc1ccc(NC(=O)COC(=O)CCN2C(=O)C3CC=CCC3C2=O)cc1OCC (stereo not given)	5	-21	6	0	-39	4
COc1cc(C(=O)Nc2scc(-c3ccc(Br)cc3)c2C(=O)O)cc(OC)c1OC	28	-9	54*	7	-4	3
CC(C)C[C@H]1CNC(=O)C(=O)N1C[C@H]1CCCN1C[C@H](CC(C)C)N1C[C@H](Cc2ccccc2)N(CCc2ccccc2)C(=O)C1=O	-21	nt	nt	0	nt	nt
C/C=C(\C)C(=O)OC1CC(C)(C)C[C@H]2C3=CC[C@@H]4[C@@]5(C)CCC(O[C@@H]6O[C@@H](C(=O)O)[C@@H](O)C(O[C@@H]7OC[C@H](O)[C@@H](O)[C@@H]7O[C@@H]7OC(CO)C(O)[C@@H](O)[C@@H]7O)C6O[C@@H]6OC(CO)C(O)C(O)C6O)[C@@](C)(CO)[C@@H]5CC[C@]4(C)[C@]3(C)CC(O)[C@@]12CO (stereo not given in full)	18	41*	9	10	45	0
O=C(Nc1nccs1)c1cc2c(s1)-c1ccccc1OC2	12	12	42	3	-2	0
NC(=O)COC(=O)c1ccc2c(c1)S(=O)(=O)c1ccccc1C2=O	-5	-8	64*	0	-11	-1
CCCC1=NN2C(=N)/C(=C\c3cc(C)n(-c4cc(C)cc(C)c4)c3C)C(=O)N=C2S1	53*	-13	26	42*	-24	1
Cc1cccc(NC(=O)CCN2CCC(C)CC2)c1	-16	-18	-12	7	-12	2
O=C(NCCCN1CCOCC1)c1cc(Cl)ccc1[N+](=O)[O-]	-10	-3	30	12	6	0
CN(C)c1ccc(NC2=C(Cl)C(=O)c3ccccc3C2=O)cc1	66*	35*	92*	3	31	-1
CCCCCC(=O)NC1CCCCN(C)C1=O (stereo not given)	-26	nt	nt	3	nt	nt
Cc1ccc(CN2CCNC(=O)C2CC(=O)NCc2cc(C)n(C)n2)cc1 (stereo not given)	0	-1	22	1	-6	-1
CCOC(=O)c1ccc(-n2cccc2/C=C2\NC(=O)NC2=O)cc1	51*	-18	12	16	-5	0
C/C(=N\Nc1ccccc1C(=O)O)c1ccncc1	-10	6	24	4	-7	-1
COc1ccc(C(=O)Nc2cccc([N+](=O)[O-])c2)cc1Br	7	9	25	19	-1	13
O=C1CN(S(=O)(=O)c2ccc(Cl)cc2)CC(=O)N1CCc1ccccc1	56*	-12	15	9	-15	-3
CCCn1c(SCC(=O)Nc2ccccc2-c2ccccc2)nnc1-c1ccoc1C	12	-9	59*	1	-12	0
Cc1cc(NC(=O)Cc2ccccc2)c2ccccc2n1	4	33*	48	7	35	0
Cc1cc(C)c(NC(=O)CSc2nnc(Cc3cccn3C)n2-c2ccc(F)cc2)c(C)c1	-27	-18	60*	5	-8	-1
COc1ccc(C)cc1NC(=O)C1CCCN1S(=O)(=O)c1ccccc1F (stereo not given)	-17	-25	52*	14	14	16
O=C(CC1Oc2ccccc2NC1=O)NCCc1ccccc1 (stereo not given)	16	-2	10	66*	-15	0
COCCNC(=S)N1CCN(c2nc(-c3ccc(F)cc3)cs2)CC1	25	-1	-1	5	-10	-1
COc1ccc2cc(CN(CC3CCCO3)S(=O)(=O)c3ccccc3)c(=O)[nH]c2c1 (stereo not given)	3	-12	12	19	-9	0
CCc1cc(C(=O)Nc2ccc(OC)nc2)sc1C	6	-2	31	2	-6	2
O=C(CN1C(=O)c2cccnc2Oc2ccc(Cl)cc21)N1CCCC1	-1	5	34	0	-9	-1
SMILES	TAAR1 antagonist	CHO parental Ca	OX1R antag-1	TAAR1 agonist	OX1R antag-2	NTR1 ag
COc1ccc(CCNC2CC(=O)N(CCc3ccccc3)C2=O)cc1OC (stereo not given)	8	-15	7	-1	-33	0
COc1cccc(C=C(C(C)=O)C(=O)c2ccccc2)c1	-8	nt	nt	-1	nt	nt
COc1ccc(C(=O)Nc2cc(C)nn2-c2ccc(F)cc2)cc1	-14	-1	22	4	-14	2
CC1(c2ccccc2Cl)NC(=O)N(CC(=O)Nc2ccccc2OC(F)F)C1=O (stereo not given)	0	-17	43*	5	-23	0
C[C@H]1CN([C@@H](C)CO)C(=O)CCCn2cc(nn2)CO[C@@H]1CN(C)C(=O)c1ccncc1	20	nt	nt	0	nt	nt
Cc1ccc(NS(=O)(=O)c2cc(C(=O)NCCSc3ccc(C)cc3)ccc2C)cc1	15	2	12	7	-16	7
COC(=O)[C@]12CCCCC=C1N(CCc1ccc(OC)c(OC)c1)C(=O)[C@H](CC(=O)N1CCCCC1)C2	52*	nt	nt	12	nt	nt
Cc1ccc(Nc2ccc([N+](=O)[O-])nc2[N+](=O)[O-])cc1	-7	-8	62*	1	2	-1
CCC(=O)Nc1ccc(NC(=O)c2oc3ccccc3c2C)cc1	-2	-10	47*	14	-14	1
COc1ccc(CC(=O)OCC(=O)Nc2ccc(F)cc2)cc1	-19	nt	nt	1	nt	0
N#CC1=C(SCC(=O)Nc2cccc3cccnc23)NC(=O)C(C#N)C12CCCCC2 (stereo not given)	30	-9	39*	12	-1	4
Cc1noc(C)c1COC(=O)c1ccc(F)c(S(=O)(=O)N2CCOCC2)c1	-37	-10	2	1	-27	-2
COc1cc(NC(=S)NC(=O)c2ccccc2F)ccc1NC(=O)c1cccs1	-13	-17	13	5	-38	4
c1csc(-c2cn3ccc4ccccc4c3n2)c1	20	-13	74*	0	-4	2
Cc1ccc(S(=O)(=O)N(C)c2ccc(OCC(=O)Nc3nc4c(ccc5ccccc54)s3)cc2)cc1	-14	-2	9	-1	-2	0
CCOC(=O)c1ccc[n+](CC(=O)c2ccc(NC(=O)c3ccccc3)cc2)c1	-10	-11	0	4	-24	-1
O=C(Cc1ccc([N+](=O)[O-])cc1)Nc1cccc(C(F)(F)F)c1	18	28*	25	11	-7	-1
